Here are results for one compound from ChEMBL document CHEMBL4699498 (J Med Chem, 2020).

Data set [1] has as its target T1, Protein cereblon/Poly [ADP-ribose] polymerase 1 (Homo sapiens, UniProt P09874+Q96SW2). Put plainly: Protac activity at CRBN/PARP1 in human HCC1937 cells assessed as induction of PARP1 degradation at 30 nM incubated for 1 to 24 hrs by Western blot analysis. It counts as cell-based. The following applies: time hrs 1-24. On the technique in general: A western blot detects proteins with antibodies after separation by electrophoresis.
Target sequence in this assay (P09874 2-1014 limits assumed): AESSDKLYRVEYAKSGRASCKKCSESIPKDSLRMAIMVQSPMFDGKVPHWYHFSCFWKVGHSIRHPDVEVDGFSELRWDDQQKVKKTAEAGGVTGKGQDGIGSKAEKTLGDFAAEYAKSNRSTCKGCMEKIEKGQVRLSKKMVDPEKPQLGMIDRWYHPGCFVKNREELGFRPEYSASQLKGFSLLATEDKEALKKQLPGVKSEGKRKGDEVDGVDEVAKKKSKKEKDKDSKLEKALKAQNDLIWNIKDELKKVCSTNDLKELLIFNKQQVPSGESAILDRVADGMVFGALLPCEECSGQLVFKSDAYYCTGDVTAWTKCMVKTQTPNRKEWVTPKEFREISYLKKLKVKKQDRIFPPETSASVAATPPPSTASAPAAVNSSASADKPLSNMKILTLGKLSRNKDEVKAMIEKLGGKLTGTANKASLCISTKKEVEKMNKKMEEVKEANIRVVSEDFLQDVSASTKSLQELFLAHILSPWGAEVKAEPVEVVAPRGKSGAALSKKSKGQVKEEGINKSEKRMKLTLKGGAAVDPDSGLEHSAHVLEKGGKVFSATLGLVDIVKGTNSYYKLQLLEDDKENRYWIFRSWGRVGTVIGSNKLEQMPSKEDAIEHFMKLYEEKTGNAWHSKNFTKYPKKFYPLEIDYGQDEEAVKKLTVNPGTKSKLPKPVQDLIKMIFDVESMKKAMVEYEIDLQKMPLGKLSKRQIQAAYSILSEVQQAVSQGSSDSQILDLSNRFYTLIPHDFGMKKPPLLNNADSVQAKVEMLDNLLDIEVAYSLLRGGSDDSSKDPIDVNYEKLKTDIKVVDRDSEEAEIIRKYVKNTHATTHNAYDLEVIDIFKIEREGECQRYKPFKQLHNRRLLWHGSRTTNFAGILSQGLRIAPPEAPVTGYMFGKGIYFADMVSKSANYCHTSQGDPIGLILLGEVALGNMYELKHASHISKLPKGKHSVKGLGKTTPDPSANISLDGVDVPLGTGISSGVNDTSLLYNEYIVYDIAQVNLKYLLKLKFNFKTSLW
Target sequence in this assay (Q96SW2 whole entry partner): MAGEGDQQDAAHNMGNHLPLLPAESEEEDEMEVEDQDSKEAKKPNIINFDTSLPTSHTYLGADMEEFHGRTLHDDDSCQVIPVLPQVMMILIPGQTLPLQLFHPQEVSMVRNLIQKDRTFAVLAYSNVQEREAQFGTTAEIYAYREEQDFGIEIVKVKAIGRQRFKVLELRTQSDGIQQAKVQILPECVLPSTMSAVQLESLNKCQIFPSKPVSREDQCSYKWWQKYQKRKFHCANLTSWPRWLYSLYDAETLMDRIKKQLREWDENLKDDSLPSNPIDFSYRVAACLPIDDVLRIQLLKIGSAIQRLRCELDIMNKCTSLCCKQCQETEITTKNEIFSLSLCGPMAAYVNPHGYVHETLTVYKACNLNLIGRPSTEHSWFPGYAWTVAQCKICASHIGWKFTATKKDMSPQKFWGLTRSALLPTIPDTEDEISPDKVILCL

Data set [2] addresses T1, Protein cereblon/Poly [ADP-ribose] polymerase 1. Put plainly: Protac activity at CRBN/PARP1 in human MDA-MB-436 cells assessed as induction of PARP1 degradation at 30 nM incubated for 24 hrs in presence of 0.1 to 1 uM CRBN ligand pomalidomide by Western blot analysis.
Target sequence in this assay (P09874 2-1014 limits assumed): as the sequence (P09874 2-1014 limits assumed) above
Target sequence in this assay (Q96SW2 whole entry partner): as the sequence (Q96SW2 whole entry partner) above
The target is the same in data set [3]. Put plainly: Protac activity at CRBN/PARP1 in human SW-620 cells assessed as induction of PARP1 degradation at 30 nM measured after 2 hrs by Western blot analysis.
Target sequence in this assay (P09874 2-1014 limits assumed): as the sequence (P09874 2-1014 limits assumed) above
Target sequence in this assay (Q96SW2 whole entry partner): as the sequence (Q96SW2 whole entry partner) above
The next data set has as its system CWR22R. Put plainly: Antiproliferation activity against human 22Rv1 assessed as cell growth inhibition incubated for 7 days by CCK-8 assay. It counts as functional, cell-based. The following applies: time 7.0 day. Summed up: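 Cells were sub-cultured at least twice and seeded for 24 h before dosing. Compounds came from 10 mM DMSO stocks, given as 10 points of 3-fold serial dilution starting at 10-20 μM. Incubation was about 7 days (Capan-1 13 days) at 37 °C, 5% CO2. Read-out was CCK-8 absorbance at 450 nm, as % growth versus DMSO wells (duplicate wells). IC50 was fitted by nonlinear regression; three independent experiments.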
In general terms: Formazan colour is commonly taken as a measure of viable cells.

For the next data set, the system named is CAPAN-1. Put plainly: Antitumor activity against Capan1 cells xenografted in Balb/c mouse assessed as tumor growth inhibition at 25 mg/kg, ip administered 5 times a week for 3 weeks. It counts as functional, organism-based. Summed up:
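Male BALB/c nude mice (5-6 weeks old) carried subcutaneous Capan-1 xenografts (5×10^6 cells, right armpit). At ~150 mm³ they were randomized (6 per group). Dosing was 100 mg/kg by oral gavage daily for 21 days, or 25 mg/kg intraperitoneally 5 times a week for 3 weeks. Vehicle was 5% DMSO/20% PEG400/10% Cremophor EL/65% saline. Tumor volume was (length/2)×width², measured 2-3 times weekly.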

The target in data set [4] is T1, Protein cereblon/Poly [ADP-ribose] polymerase 1. Put plainly: Protac activity at CRBN/PARP1 in human SW-620 cells assessed as induction of PARP1 degradation at 30 nM incubated for 24 hrs in presence of NEDD8-activating E1 enzyme inhibitor MLN4924 by Western blot analysis. It counts as cell-based.
Target sequence in this assay (P09874 2-1014 limits assumed): as the sequence (P09874 2-1014 limits assumed) above
Target sequence in this assay (Q96SW2 whole entry partner): as the sequence (Q96SW2 whole entry partner) above
The nature of data set [5]: Half-life in ICR mouse at 25 mg/kg, ip by LC-tandem mass spectrometry analysis. It counts as ADME, organism-based. The settings on record: in vivo. Summed up:
(§1)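 Female ICR mice (20-23 g, 6-7 weeks old, n = 3) received a single 25 mg/kg intraperitoneal dose formulated in 5% DMSO/15% Solutol HS15/80% D5W. Plasma was sampled at 0.5, 1, 2, 4, 6, 8 and 24 h and protein-precipitated with methanol. Compound was quantified by LC-MS/MS against a standard curve.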

The target in data set [6] is T1, Protein cereblon/Poly [ADP-ribose] polymerase 1. Put plainly: Protac activity at CRBN/PARP1 in human MDA-MB-436 cells assessed as PARP1 protein degradation at 1 to 10 nM incubated for 24 hrs by western blot analysis. It counts as cell-based. The settings on record: dose nM 1-10, time 24.0 hrs.
Target sequence in this assay (P09874 2-1014 limits assumed): as the sequence (P09874 2-1014 limits assumed) above
Target sequence in this assay (Q96SW2 whole entry partner): as the sequence (Q96SW2 whole entry partner) above
Data set [7] is described as follows: Acute toxicity in Balb/c mouse xenografted with Capan1 cells assessed as mean weight loss at 50 mg/kg, ip qd administered for 5 days in presence of cisplatin measured on day 10 relative to control. It counts as organism-based. The settings on record: in vivo, 240 h, time 10 day. A digest of the protocol:
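Male BALB/c nude mice carried Capan-1 xenografts (5×10^6 cells s.c.), randomized at ~150 mm³ (6 per group). Treatment was 25 or 50 mg/kg intraperitoneally or 100 mg/kg by oral gavage, once daily on days 0-4. Cisplatin 6 mg/kg in saline was given intraperitoneally on day 2, 45 min after the partner drug. Tumor volume and body weight were measured 2-3 times weekly.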

The target of data set [8] is T1, Protein cereblon/Poly [ADP-ribose] polymerase 1. Put plainly: Protac activity at CRBN/PARP1 in human MDA-MB-468 cells assessed as induction of PARP1 degradation at 30 nM incubated for 1 to 24 hrs by Western blot analysis. It counts as cell-based. The settings on record: time hrs 1-24.
Target sequence in this assay (P09874 2-1014 limits assumed): as the sequence (P09874 2-1014 limits assumed) above
Target sequence in this assay (Q96SW2 whole entry partner): as the sequence (Q96SW2 whole entry partner) above
Data set [9] has the same target. Put plainly: Protac activity at CRBN/PARP1 in human PC-3 cells assessed as induction of PARP1 degradation at 30 nM incubated for 1 to 24 hrs by Western blot analysis. It counts as cell-based. The settings on record: time hrs 1-24.
Data set [10] has the same target. Put plainly: Protac activity at CRBN/PARP1 in human MDA-MB-436 cells assessed as induction of PARP1 degradation at 30 nM incubated for 24 hrs in presence of NEDD8-activating E1 enzyme inhibitor MLN4924 by Western blot analysis.
Data set [11] can be described thus: Cmax in ICR mouse at 25 mg/kg, ip by LC-tandem mass spectrometry analysis. The following applies: in vivo. Set-up: route intraperitoneal, dose 25 mg/kg. It counts as ADME, organism-based. A digest of the protocol:
as §1

The target of data set [12] is Poly [ADP-ribose] polymerase 1 (Homo sapiens, UniProt P09874). Put plainly: Inhibition of recombinant human C-terminal His-tagged PARP1 expressed in Sf9 insect cells preincubated for 20 mins in presence of activated DNA followed by […] addition and further incubated for 2 hrs by chemiluminescence assay.
Poly [ADP-ribose] polymerase 1, sequence (P09874 whole entry): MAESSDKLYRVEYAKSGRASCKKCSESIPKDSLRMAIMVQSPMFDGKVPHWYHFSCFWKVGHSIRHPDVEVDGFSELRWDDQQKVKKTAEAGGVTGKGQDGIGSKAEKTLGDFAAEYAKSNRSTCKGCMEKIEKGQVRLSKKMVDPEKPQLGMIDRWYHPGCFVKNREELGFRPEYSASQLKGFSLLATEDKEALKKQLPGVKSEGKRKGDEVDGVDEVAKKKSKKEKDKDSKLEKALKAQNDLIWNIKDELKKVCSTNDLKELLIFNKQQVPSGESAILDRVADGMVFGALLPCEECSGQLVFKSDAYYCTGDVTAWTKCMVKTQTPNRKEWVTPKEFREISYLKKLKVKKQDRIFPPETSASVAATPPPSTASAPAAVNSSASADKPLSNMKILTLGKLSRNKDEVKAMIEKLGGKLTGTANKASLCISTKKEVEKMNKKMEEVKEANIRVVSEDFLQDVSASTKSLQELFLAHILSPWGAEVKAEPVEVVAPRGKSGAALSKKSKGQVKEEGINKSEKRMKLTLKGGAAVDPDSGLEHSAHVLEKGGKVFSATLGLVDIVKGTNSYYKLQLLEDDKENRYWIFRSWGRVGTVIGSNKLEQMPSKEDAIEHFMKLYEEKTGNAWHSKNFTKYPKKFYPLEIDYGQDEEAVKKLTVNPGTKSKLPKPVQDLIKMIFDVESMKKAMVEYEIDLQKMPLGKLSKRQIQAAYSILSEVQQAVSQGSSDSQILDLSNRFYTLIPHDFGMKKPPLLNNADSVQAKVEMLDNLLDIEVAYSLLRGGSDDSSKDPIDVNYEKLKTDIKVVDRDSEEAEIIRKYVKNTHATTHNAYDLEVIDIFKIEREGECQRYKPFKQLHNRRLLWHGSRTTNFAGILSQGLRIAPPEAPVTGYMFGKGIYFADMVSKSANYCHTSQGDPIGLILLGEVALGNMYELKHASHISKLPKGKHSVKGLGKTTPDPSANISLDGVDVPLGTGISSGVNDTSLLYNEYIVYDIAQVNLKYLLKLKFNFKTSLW
Data set [13] has as its target T1, Protein cereblon/Poly [ADP-ribose] polymerase 1. Put plainly: Protac activity at CRBN/PARP1 in human MDA-MB-436 cells assessed as induction of PARP1 degradation at 30 nM measured after 2 hrs by Western blot analysis.
Data set [14] is described as follows: Tmax in ICR mouse at 25 mg/kg, ip by LC-tandem mass spectrometry analysis. It counts as ADME, organism-based. The following applies: in vivo. A digest of the protocol: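 Female ICR mice (20-23 g, 6-7 weeks, n = 3) given a single 25 mg/kg ip dose in 5% DMSO/15% Solutol HS15/80% D5W; plasma at 0.5, 1, 2, 4, 6, 8 and 24 h, protein precipitated with methanol, drug quantified by LC-MS/MS against a standard curve.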

For data set [15], the target named is T1, Protein cereblon/Poly [ADP-ribose] polymerase 1. Put plainly: Protac activity at CRBN/PARP1 in human MDA-MB-436 cells assessed as induction of PARP1 degradation at 100 nM measured after 5 days by Western blot analysis. The following applies: time 5.0 day. It counts as cell-based. Summed up:
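MDA-MB-436 cells kept at 100 nM for up to 5 days; PARP1 followed by western blot against β-tubulin.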

Data set [16] can be described thus: Plasma concentration in ICR mouse at 25 mg/kg, ip at 0.25 hrs postinjection by LC-tandem mass spectrometry analysis. It counts as ADME, organism-based.
Data set [17] concerns the target T1, Protein cereblon/Poly [ADP-ribose] polymerase 1. Put plainly: Protac activity at CRBN/PARP1 in human MDA-MB-231 cells assessed as induction of PARP1 degradation measured after 24 hrs by Western blot analysis. It counts as cell-based. A digest of the protocol: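 Concentration-response over a wide range, 24 h exposure; PARP1 quantified by western blot and normalized to β-tubulin density; DC50 derived from two biologically independent experiments.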
Target sequence in this assay (P09874 whole entry): as above
Target sequence in this assay (Q96SW2 whole entry): as the sequence (Q96SW2 whole entry partner) above

Active and inactive are the calls of the source.

With `O=C(CCCCCCCCCCC(=O)N1CCN(C(=O)c2cc(Cc3n[nH]c(=O)c4ccccc34)ccc2F)CC1)NCCNc1cccc2c1C(=O)N(C1CCC(=O)NC1=O)C2=O` (centres undefined), the outcome (in [1]; in data set [3]; in the data set with CWR22R; in the data set on CAPAN-1; in data set [6]; in data set [8]) was Active. Moreover, the result in data set [9], in data set [13] and in data set [15] was Active. Moreover, the result in data set [2], in [4] and in data set [10] was inactive. Besides, the half-life (commonly the time needed for the level to fall by half in the phase considered) in data set [5] is 185 min. In addition, the Activity in [7] was 12%. Moreover, the Cmax (commonly the maximum level reached in the sampled fluid or tissue) in data set [11] was determined as 1840 ng/mL. Further, the IC50 (commonly the concentration at which inhibition is half-maximal) in data set [12] was found to be 2.3 nM. Also, the Tmax (usually the time from dosing to the highest level) in data set [14] amounted to 15 min. This compound also came in with a concentration at 0.25 h in data set [16] of 2100 nM. Moreover, in data set [17], the DC50 (usually the concentration at which degradation of the target reaches its halfway point) stood at 0.228 nM.
